Experimental data as given in ChEMBL document CHEMBL1128599, “Nucleoside conjugates. 14. Synthesis and antitumor activity of 1-beta-D-arabinofuranosylcytosine conjugates of ether lipids with improved water solubility” (J Med Chem, 1995).
“And” between values parts separate entries of the source, which are not always exact repeats. Identical values can stand only once.

Tests used:
[1] = Solubility in water determined by UV absorption at 272 nm; format: physicochemical; conditions: read-out: S
[2] = system: Mus musculus; assay: Antitumor activity at 150 mg/kg/day on 1, 5, 9 day treatment schedule, qd against L1210 infected mice was expressed as increase in life span (ILS); format: functional; conditions: L1210, 216 h
Method in brief: (§1)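 Groups of 6 male DBA/2Ros mice (20–29 g) were inoculated ip on day 0 with 1 × 10⁶ L1210 cells. Conjugate was given ip as a shaken or sonicated aqueous solution from day 1, over a wide dose range. Optimal-dose results are reported as ILS = (T/C − 1) × 100 from median survival, or as 45-day survivors.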

[3] = system: Mus musculus; assay: Antitumor activity at 300 mg/Kg/day on a 1 day treatment schedule, qd against L1210 infected mice was expressed as increase in life span (ILS); format: functional; conditions: L1210, 24 h; method in brief: as §1
[4] = system: Mus musculus; assay: Antitumor activity at 300 mg/kg/day on a 1,7 day treatment schedule, qd against L1210 infected mice was expressed as increase in life span (ILS); format: functional; method in brief: as §1
[5] = system: Mus musculus; assay: Number of mice (out of 6 mice) survived after treatment with 150 mg/kg/day of compound on 1, 5, 9 day treatment schedule for 45 days; format: functional; method in brief: as §1
[6] = system: Mus musculus; assay: Number of mice (out of 6 mice) survived after treatment with 200 mg/kg/day of compound on a 1,7 day treatment schedule for 45 days; format: functional; method in brief: as §1
[7] = system: Mus musculus; assay: Number of mice (out of 6 mice) survived after treatment with 300 mg/kg/day of compound on a 1 day treatment schedule for 45 days; format: functional; method in brief: as §1
[8] = system: Mus musculus; assay: Number of mice (out of 6 mice) survived after treatment with 300 mg/kg/day of compound on a 1 day by shaking method treatment schedule for 45 days; format: functional
Method in brief: (§2)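 Male DBA/2Ros mice (20–29 g, groups of 6) got 1 × 10⁶ L1210 leukemia cells ip on day 0. Ip treatment started day 1. Conjugate was shaken in sterile water for 2 h at room temperature, then 0.22 μm filtered. Mice were observed 45 days. Read-outs were median survival T/C with ILS = (T/C − 1) × 100, or 45-day survivors.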

[9] = system: Mus musculus; assay: Antitumor activity at 150 mg/kg/day on 1, 5, 9 day treatment schedule, qd against L1210 infected mice by shaking method was expressed as increase in life span (ILS); format: functional; conditions: L1210, 216 h; method in brief: as §2
[10] = system: Mus musculus; assay: Antitumor activity at 150 mg/kg/day on 1, 5, 9 day treatment schedule, qd against L1210 infected mice by sonication method was expressed as increase in life span (ILS); format: functional; conditions: L1210, 216 h
Method in brief: (§3)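 L1210 cells (1 × 10⁶) were inoculated ip into male DBA/2Ros mice (20–29 g, 6 per group) on day 0. Ip dosing began day 1. Conjugate in water suspension was sonicated 2 min (20–60 °C), then 0.22 μm filtered. Over a 45-day observation, read-outs were median survival T/C, ILS = (T/C − 1) × 100, or number alive at day 45.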

[11] = system: Mus musculus; assay: Antitumor activity at 300 mg/kg/day on a 1 day treatment schedule, qd against L1210 infected mice by shaking method was expressed as increase in life span (ILS); format: functional; conditions: L1210, 24 h; method in brief: as §2
[12] = system: Mus musculus; assay: Antitumor activity at 300 mg/kg/day on a 1 day treatment schedule, qd against L1210 infected mice by sonication method was expressed as increase in life span (ILS); format: functional; conditions: L1210, 24 h; method in brief: as §3
[13] = system: Mus musculus; assay: Number of mice (out of 6 mice) survived after treatment with 150 mg/kg/day of compound on 1, 5, 9 day by shaking method treatment schedule for 45 days; format: functional; method in brief: as §2
[14] = system: Mus musculus; assay: Number of mice (out of 6 mice) survived after treatment with 150 mg/kg/day of compound on 1, 5, 9 day by sonication method treatment schedule for 45 days; format: functional; method in brief: as §3
[15] = system: Mus musculus; assay: Number of mice (out of 6 mice) survived after treatment with 300 mg/kg/day of compound on a 1 day by sonication method treatment schedule for 45 days; format: functional; method in brief: as §3
[16] = system: Mus musculus; assay: Antitumor activity at 200 mg/kg/day on a 1 day treatment schedule, qd against L1210 infected mice was expressed as increase in life span (ILS); format: functional; conditions: L1210, 24 h; method in brief: as §1
[17] = system: Mus musculus; assay: Number of mice (out of 6 mice) survived after treatment with 200 mg/kg/day of compound on a 1 day treatment schedule for 45 days; format: functional; method in brief: as §1
[18] = system: Mus musculus; assay: Antitumor activity at 200 mg/kg/day on a 1,7 day treatment schedule, qd against L1210 infected mice was expressed as increase in life span (ILS); format: functional; method in brief: as §1
[19] = system: Mus musculus; assay: Antitumor activity at 200 mg/kg/day on a 1 day treatment schedule, qd against L1210 infected mice by sonication method was expressed as increase in life span (ILS); format: functional; conditions: L1210, 24 h; method in brief: as §3
[20] = system: Mus musculus; assay: Antitumor activity at 300 mg/kg/day on a 1,7 day treatment schedule, qd against L1210 infected mice by shaking method was expressed as increase in life span (ILS); format: functional; method in brief: as §2
[21] = system: Mus musculus; assay: Number of mice (out of 6 mice) survived after treatment with 300 mg/kg/day of compound on a 1,7 day treatment schedule for 45 days; format: functional; method in brief: as §1
[22] = system: Mus musculus; assay: Antitumor activity at 200 mg/kg/day on a 1 day treatment schedule, qd against L1210 infected mice by shaking method was expressed as increase in life span (ILS); format: functional; conditions: L1210, 24 h; method in brief: as §2

| Compound | solubility [1] [mM] | ILS at 150 mg/kg/day [2] [%] | No. of mice [5] | No. of mice [7] | ILS at 200 mg/kg/day [16] [%] | No. of mice [17] | other results |
| --- | --- | --- | --- | --- | --- | --- | --- |
| CCCCCCCCCCCCCCCCOCC(COP(=O)([O-])OP(=O)([O-])OC[C@H]1OC(n2ccc(N)nc2=O)[C@@H](O)[C@@H]1O)OC(=O)CCCCCCCCCCC.[Na+].[Na+] (stereo not given in full) | > 132 | > 463 | 5 | 0 | – | – | ILS at 300 mg/kg/day [3]: 119%; ILS at 300 mg/kg/day [4]: > 350%; No. of mice [6]: 3 |
| CCCCCCCCCCCCCCCCOCC(COP(=O)([O-])OP(=O)([O-])OC[C@H]1OC(n2ccc(N)nc2=O)[C@@H](O)[C@@H]1O)OC(=O)CCCCCCCCCCCCC.[Na+].[Na+] (stereo not given in full) | > 107 | – | – | – | – | – | No. of mice [8]: 1; ILS at 150 mg/kg/day [9]: > 463%; ILS at 150 mg/kg/day [10]: > 463%; ILS at 300 mg/kg/day [11]: 258%; ILS at 300 mg/kg/day [12]: > 464%; No. of mice [13]: 5; No. of mice [14]: 4; No. of mice [15]: 3 |
| CCCCCCCCCCCCCC(=O)OC(COCCCCCCCCCCCC)COP(=O)([O-])OP(=O)([O-])OC[C@H]1OC(n2ccc(N)nc2=O)[C@@H](O)[C@@H]1O.[Na+].[Na+] (stereo not given in full) | > 146 | > 394 | 3 | – | 69 | 0 | – |
| CCCCCCCCCCCCCCCC(=O)OC(COCCCCCCCCCCCC)COP(=O)([O-])OP(=O)([O-])OC[C@H]1OC(n2ccc(N)nc2=O)[C@@H](O)[C@@H]1O.[Na+].[Na+] (stereo not given in full) | > 131 | > 313 | 3 | – | 128 | 0 | ILS at 200 mg/kg/day [18]: 286%; No. of mice [6]: 0 |
| CCCCCCCCCCCCCCCCOCC(COP(=O)([O-])OP(=O)([O-])OC[C@H]1OC(n2ccc(N)nc2=O)[C@@H](O)[C@@H]1O)OC(=O)CCCCCCCCCCCCCCC.[Na+].[Na+] (stereo not given in full) | 0.13 | 306 | 3 | – | > 250 | 3 | – |
| CCCCCCCCCCCCCCOCC(COP(=O)([O-])OP(=O)([O-])OC[C@H]1OC(n2ccc(N)nc2=O)[C@@H](O)[C@@H]1O)OC(=O)CCCCCCCCCCCCC.[Na+].[Na+] (stereo not given in full) | > 121 | 125 | 1 | 0 | – | – | ILS at 300 mg/kg/day [3]: 178% |
| CCCCCCCCCCCCCCCC(=O)OC(COCCCCCCCCCCCCCC)COP(=O)([O-])OP(=O)([O-])OC[C@H]1OC(n2ccc(N)nc2=O)[C@@H](O)[C@@H]1O.[Na+].[Na+] (stereo not given in full) | > 43 | – | 3 and 5 | 4 and 2 | – | 2 and 1 | ILS at 150 mg/kg/day [9]: > 350%; ILS at 150 mg/kg/day [10]: > 463%; ILS at 200 mg/kg/day [19]: 206%; ILS at 300 mg/kg/day [11]: > 543%; ILS at 300 mg/kg/day [12]: > 206%; ILS at 300 mg/kg/day [20]: 107%; No. of mice [21]: 1; ILS at 200 mg/kg/day [22]: 275% |
